Measurements from ChEMBL document CHEMBL2311535, “Development of second-generation indole-based dynamin GTPase inhibitors” (J Med Chem, 2013).

Legend:
[1] = Inhibition of sheep dyn1 after 30 mins by malachite green GTPase assay in presence of GTP; design: species or system Ovis aries
Outline: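 Compound (≤3% DMSO) was present for 30 min at 37 °C, shaking. The reaction was stopped with EDTA, Pi read by malachite green at 650 nm against a phosphate standard.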

[2] = biological target: T1, Dynamin-2 (Rattus norvegicus, UniProt P39052); assay: Inhibition of rat full length His6-tagged dyn2 using phosphatidylserine as substrate after 90 mins by malachite green GTPase assay in presence of GTP
T1 sequence (P39052 whole entry): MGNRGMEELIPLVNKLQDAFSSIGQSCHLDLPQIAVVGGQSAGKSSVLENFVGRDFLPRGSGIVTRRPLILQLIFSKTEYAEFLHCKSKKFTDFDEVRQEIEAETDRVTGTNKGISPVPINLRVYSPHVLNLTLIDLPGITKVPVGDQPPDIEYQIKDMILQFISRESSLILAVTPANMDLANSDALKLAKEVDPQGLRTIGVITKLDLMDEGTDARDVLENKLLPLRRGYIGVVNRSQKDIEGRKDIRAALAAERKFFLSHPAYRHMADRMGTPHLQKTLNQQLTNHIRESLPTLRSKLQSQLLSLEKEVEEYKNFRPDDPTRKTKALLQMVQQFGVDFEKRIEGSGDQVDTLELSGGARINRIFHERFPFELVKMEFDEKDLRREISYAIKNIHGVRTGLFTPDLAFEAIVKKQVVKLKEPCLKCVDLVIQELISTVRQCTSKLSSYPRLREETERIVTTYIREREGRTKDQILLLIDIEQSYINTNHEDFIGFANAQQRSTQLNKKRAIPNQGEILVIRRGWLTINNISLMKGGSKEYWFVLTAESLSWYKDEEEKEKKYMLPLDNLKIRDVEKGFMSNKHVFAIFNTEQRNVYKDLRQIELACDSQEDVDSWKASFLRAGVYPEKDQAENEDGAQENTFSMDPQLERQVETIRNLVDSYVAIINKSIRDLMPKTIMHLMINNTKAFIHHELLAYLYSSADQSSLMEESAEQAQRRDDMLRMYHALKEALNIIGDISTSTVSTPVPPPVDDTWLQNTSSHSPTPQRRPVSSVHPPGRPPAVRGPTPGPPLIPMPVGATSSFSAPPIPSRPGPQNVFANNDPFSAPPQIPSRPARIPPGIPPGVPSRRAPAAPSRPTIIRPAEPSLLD
Outline: (§1)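 Normalized conditions: 50 nM sheep brain dynI or recombinant His6 full-length rat dynII (Sf21-expressed) was preincubated with 10 μg/mL PS for 15 min at RT. Reactions then ran in Tris/NaCl/Mg²⁺/Tween buffer pH 7.4 with leupeptin, AEBSF, 300 μM GTP and compound at 37 °C, 800 rpm: 10 min for dynI, 90 min for dynII. They were stopped with EDTA, and Pi was read by malachite green. Selectivity is the ratio of the two IC50s.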

[3] = Inhibition of sheep full length dyn1 using phosphatidylserine as substrate after 10 mins by malachite green GTPase assay in presence of GTP; design: species or system Ovis aries; outline: as §1
[4] = Selectivity ratio of IC50 for sheep dyn1 receptor to IC50 for rat dyn2 receptor; outline: as §1
[5] = system: HeLa; assay: Cytotoxicity against human HeLa cells at 30 uM after 8 hrs by trypan blue exclusion assay; assay type: cell-based
Outline: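 HeLa cells were treated with compound or vehicle (0.5% DMSO) for 8 h. Floating and adherent cells were pooled. Viability and membrane integrity were scored by Trypan Blue exclusion on an automated viability analyzer. Cytotoxicity (%) was normalized to drug/media background.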

| Compound | IC50 ([1]; read-out: IC50) [µM] | IC50 [2] [µM] | other results |
| --- | --- | --- | --- |
| CCCCCCCCNCc1cn(CCCN(C)C)c2ccccc12 | 2.3 | – | – |
| CCCCCCCCCCNCc1cn(CCCN(C)C)c2ccccc12 | – | 7.5 | – |
| CCCCCCCCNC(=O)/C(C#N)=C/c1cn(CC(=O)Nc2ccc3c(c2)OCO3)c2ccccc12 | – | – | IC50 [1]: Not Active |
| CCCCCCCCNC(=O)/C(C#N)=C/c1cn(CCCN(C)C)c2ccccc12 | 1.3 | 16 | IC50 [3]: 6.9 µM; Ratio IC50 [4]: 2.3; Activity [5]: 80% |
| CCCCCCCCNC(=O)/C(C#N)=C/c1cn(CC(O)CN2CCOCC2)c2ccccc12 (centres undefined) | 18 | – | – |
